ChEMBL document CHEMBL4765230, “Discovery of Orally Efficacious Phosphoinositide 3-Kinase δ Inhibitors with Improved Metabolic Stability” (J Med Chem, 2016)

Assays:
[1] = target: PI3-kinase p110-alpha/p85-alpha (Homo sapiens, UniProt P42336); experiment: Inhibition of human full length PI3K p110alpha/p85alpha using […] as substrate measured after 30 mins by TR-FRET assay; assay type: protein-complex assay
[2] = Clearance in dog at 1 mg/kg, iv; assay type: ADME, organism-based, Canis lupus familiaris; settings: in vivo
[3] = Volume of distribution at steady state in rat at 1 mg/kg, iv; assay type: ADME, organism-based; settings: in vivo, read-out: Vdss
Summary of the method: (§1)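 Rats and dog received 1 mg/kg intravenously, formulated in 12% w/v Captisol in water. Volume of distribution was taken at steady state from the iv plasma profile. Three animals per dosing route.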

[4] = Volume of distribution at steady state in dog at 1 mg/kg, iv; assay type: ADME, organism-based, Canis lupus familiaris; settings: in vivo, read-out: Vdss; summary of the method: as §1
[5] = Chemical stability of the compound at pH 2 phosphate buffer assessed as time required for 50% hydrolytic degradation at 100 ug/ml and 40 degreeC by UPLC-UV analysis; assay type: physicochemical; settings: dose 100 µg/ml, read-out: Time (converted)
Summary of the method: (§2)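 Compound diluted from acetonitrile or DMSO stock to 100 μg/mL final in 50 mM phosphate buffer, pH 2 (or pH 7), ionic strength 0.15 M NaCl, 40 °C in autosampler. Timed injections analysed by reverse-phase UPLC-UV (220 nm); pseudo-first-order kobs from ln c vs time; t50 and t90 calculated.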

[6] = Chemical stability of the compound at pH 2 phosphate buffer assessed as time required for 90% hydrolytic degradation at 100 ug/ml and 40 degreeC by UPLC-UV analysis; assay type: physicochemical; settings: in the assay text read “10% hydrolytic degradation” for “90% hydrolytic degradation”, dose 100 µg/ml; summary of the method: as §2
[7] = target: Phosphatidylinositol 4,5-bisphosphate 3-kinase catalytic subunit beta isoform (Homo sapiens, UniProt P42338); experiment: Inhibition of PI3K p110beta in human PC-3 cells assessed as reduction in AKT phosphorylation at S473 residue measured after 2 hrs by TR-FRET analysis; assay type: cell-based
Sequence of Phosphatidylinositol 4,5-bisphosphate 3-kinase catalytic subunit beta isoform (P42338 whole entry, canonical isoform): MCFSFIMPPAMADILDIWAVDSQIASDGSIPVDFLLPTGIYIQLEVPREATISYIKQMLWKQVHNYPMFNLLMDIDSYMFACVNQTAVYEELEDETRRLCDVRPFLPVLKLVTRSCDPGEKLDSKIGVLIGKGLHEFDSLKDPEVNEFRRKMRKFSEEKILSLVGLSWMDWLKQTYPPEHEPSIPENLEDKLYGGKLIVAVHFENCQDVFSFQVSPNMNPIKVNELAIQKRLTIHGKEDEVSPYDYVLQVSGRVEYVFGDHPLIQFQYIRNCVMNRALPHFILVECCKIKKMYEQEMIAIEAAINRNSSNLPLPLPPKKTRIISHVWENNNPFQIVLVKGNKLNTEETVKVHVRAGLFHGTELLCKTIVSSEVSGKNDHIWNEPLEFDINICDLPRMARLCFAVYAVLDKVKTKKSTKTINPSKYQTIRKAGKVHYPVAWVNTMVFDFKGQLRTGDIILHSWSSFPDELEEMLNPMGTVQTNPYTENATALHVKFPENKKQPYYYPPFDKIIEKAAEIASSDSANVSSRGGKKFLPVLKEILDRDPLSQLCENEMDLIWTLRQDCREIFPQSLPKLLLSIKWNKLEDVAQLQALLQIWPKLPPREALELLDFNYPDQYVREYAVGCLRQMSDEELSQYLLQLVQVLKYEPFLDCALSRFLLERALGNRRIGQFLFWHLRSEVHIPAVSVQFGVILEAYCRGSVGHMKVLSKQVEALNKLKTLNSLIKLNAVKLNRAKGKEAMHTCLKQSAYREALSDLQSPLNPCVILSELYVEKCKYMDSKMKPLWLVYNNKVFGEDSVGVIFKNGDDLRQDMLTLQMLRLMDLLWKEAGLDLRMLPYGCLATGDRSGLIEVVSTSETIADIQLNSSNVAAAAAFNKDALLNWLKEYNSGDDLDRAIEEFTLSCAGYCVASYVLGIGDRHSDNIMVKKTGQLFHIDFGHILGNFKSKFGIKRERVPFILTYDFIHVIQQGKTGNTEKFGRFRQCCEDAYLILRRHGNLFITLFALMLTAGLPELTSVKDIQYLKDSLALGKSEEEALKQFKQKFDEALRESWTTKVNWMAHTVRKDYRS
Summary of the method: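 PC3 cells quiesced 2 h at 37 °C/5% CO2 in DMEM with 0.1% FBS/1% PSG, then plated at 25 000 cells/well onto prespotted compound dilutions and incubated 2 h. Lysates were read for Akt and phospho-Akt S473 by TR-FRET (Eu-cryptate Akt donor, d2 phospho-Akt acceptor). Data normalized to 1 μM wortmannin and DMSO controls; four-parameter fit; triplicate; geometric mean.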

[8] = target: Phosphatidylinositol 4,5-bisphosphate 3-kinase catalytic subunit gamma isoform (Homo sapiens, UniProt P48736); experiment: Inhibition of PI3K p110gamma in human basophil assessed as reduction in fMLP-induced basophil activation by flow cytometry analysis; assay type: tissue-based
Sequence of Phosphatidylinositol 4,5-bisphosphate 3-kinase catalytic subunit gamma isoform (P48736 whole entry, canonical isoform): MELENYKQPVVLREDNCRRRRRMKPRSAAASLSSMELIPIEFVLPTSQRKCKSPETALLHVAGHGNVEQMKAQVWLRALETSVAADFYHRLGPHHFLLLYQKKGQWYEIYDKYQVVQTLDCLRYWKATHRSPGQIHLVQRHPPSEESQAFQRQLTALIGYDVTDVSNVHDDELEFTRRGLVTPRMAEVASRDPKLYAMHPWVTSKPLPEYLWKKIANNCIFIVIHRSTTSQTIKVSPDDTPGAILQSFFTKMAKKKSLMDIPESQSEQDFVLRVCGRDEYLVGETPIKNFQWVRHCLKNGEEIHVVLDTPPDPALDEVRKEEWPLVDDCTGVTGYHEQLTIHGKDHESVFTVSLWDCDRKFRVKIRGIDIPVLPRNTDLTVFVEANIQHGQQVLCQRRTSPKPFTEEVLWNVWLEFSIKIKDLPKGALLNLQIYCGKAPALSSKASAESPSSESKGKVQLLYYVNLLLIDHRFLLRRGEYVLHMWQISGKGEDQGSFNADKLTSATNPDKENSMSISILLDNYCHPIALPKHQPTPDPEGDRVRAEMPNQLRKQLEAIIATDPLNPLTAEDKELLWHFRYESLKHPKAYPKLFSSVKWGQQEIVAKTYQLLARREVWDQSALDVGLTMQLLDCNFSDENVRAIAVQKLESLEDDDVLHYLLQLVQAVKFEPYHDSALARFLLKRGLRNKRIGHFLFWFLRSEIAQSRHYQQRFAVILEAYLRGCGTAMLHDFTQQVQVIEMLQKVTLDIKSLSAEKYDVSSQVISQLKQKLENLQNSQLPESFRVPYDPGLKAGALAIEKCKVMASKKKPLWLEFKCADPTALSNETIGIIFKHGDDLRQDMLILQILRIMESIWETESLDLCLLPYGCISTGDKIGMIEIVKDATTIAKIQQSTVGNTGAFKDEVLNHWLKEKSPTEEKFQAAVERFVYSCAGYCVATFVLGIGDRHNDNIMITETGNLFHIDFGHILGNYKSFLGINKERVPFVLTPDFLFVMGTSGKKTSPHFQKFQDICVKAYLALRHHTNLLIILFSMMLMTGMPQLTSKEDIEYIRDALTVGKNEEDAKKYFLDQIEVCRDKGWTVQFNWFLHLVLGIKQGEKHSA
Summary of the method: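 Basophil activation via fMLP (p110γ) in 25% serum or in isolated WBCs in low serum, with increasing compound concentrations. Anti-CD63-FITC/anti-CCR3-PE staining; ≥150 (25% serum) or ≥75 (low serum) CCR3-high basophils gated; % CD63-positive normalized to 0.3% DMSO vehicle; concentration corrected for reagent dilution.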

[9] = target: T1, Phosphatidylinositol 4,5-bisphosphate 3-kinase catalytic subunit delta isoform (Homo sapiens, UniProt O00329); experiment: Inhibition of PI3K p110delta in human basophil assessed as reduction in anti-FCepsilonR1 mAb-induced basophil activation preincubated for 60 mins followed by anti-FCepsilonR1 mAb stimulation and measured after 25 mins in presence of 25% serum by flow cytometry analysis; assay type: tissue-based
T1 sequence (O00329 whole entry): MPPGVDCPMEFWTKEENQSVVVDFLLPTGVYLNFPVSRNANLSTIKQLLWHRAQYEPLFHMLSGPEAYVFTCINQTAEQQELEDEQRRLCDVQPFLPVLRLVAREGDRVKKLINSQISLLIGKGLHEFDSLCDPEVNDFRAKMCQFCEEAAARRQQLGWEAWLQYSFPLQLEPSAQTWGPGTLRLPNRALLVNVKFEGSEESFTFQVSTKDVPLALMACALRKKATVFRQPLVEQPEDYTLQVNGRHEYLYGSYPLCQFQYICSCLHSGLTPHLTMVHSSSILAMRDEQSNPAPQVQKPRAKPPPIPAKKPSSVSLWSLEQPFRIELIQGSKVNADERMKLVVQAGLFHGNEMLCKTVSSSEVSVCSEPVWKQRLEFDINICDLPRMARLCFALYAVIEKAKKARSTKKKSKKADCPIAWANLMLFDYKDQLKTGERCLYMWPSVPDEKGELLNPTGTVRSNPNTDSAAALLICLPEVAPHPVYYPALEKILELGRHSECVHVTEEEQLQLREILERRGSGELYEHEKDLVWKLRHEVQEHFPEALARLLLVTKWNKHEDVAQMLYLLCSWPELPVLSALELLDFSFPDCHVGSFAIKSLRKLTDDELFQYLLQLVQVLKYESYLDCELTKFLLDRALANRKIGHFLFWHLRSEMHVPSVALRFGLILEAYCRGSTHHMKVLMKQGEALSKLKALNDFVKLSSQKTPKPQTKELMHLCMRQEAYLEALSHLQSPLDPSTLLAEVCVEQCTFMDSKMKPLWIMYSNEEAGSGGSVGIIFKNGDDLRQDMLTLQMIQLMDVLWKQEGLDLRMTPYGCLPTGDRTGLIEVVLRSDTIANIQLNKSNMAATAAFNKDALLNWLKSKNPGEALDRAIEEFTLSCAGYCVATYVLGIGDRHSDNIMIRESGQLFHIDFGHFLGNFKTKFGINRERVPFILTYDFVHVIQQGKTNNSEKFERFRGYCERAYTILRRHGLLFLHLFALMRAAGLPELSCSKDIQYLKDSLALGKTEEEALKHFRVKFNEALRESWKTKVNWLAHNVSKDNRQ

[10] = Oral bioavailability in Sprague-Dawley rat at 5 mg/kg measured over 24 hrs by LC/MS/MS analysis; assay type: ADME, organism-based; settings: in vivo
Summary of the method: (§3)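 Intravenous 1 mg/kg and oral 5 mg/kg doses. Vehicle: 5% ethanol/55% PEG 400/40% water for rats and dogs; 5% ethanol/22% PEG 400/73% water for cynomolgus; 5% ethanol/25% PEG 400/70% water for rhesus. Half-life and MRT from iv; mean ± SD, n = 3 per route.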

[11] = Clearance in Beagle dog at 1 mg/kg, iv measured over 24 hrs by LC/MS/MS analysis; assay type: ADME, organism-based, Canis lupus familiaris; settings: in vivo; summary of the method: as §3
[12] = MRT in cynomolgus monkey at 1 mg/kg, iv measured over 24 hrs by LC/MS/MS analysis; assay type: ADME, organism-based, Macaca fascicularis; settings: in vivo; summary of the method: as §3
Rattus norvegicus = experiment: Antiarthritic activity in Lewis rat model of Freund's incomplete adjuvant-induced arthritis assessed as inhibition of […] bone formation at 0.3 to 3 mg/kg, po bid administered for 7 days at 12 hrs interval starting from day 10 to day 16 post-immunization by microscopic analysis relative to control; assay type: functional; set-up: scale not given: the % may be the effect or the level left; settings: dose 0.3-3 mg/kg, time 7 day
Summary of the method: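 Female Lewis rats with established collagen-induced arthritis dosed orally twice daily for 7 days at 0.3, 1 and 3 mg/kg, starting day 10 after second collagen immunization. Joint histopathology scored for pannus formation, cartilage damage, bone resorption and periosteal bone formation; ED50 derived. n = 8/treatment group, n = 4 normal controls.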

[13] = In vivo inhibition of PI3Kdelta in Lewis rat model of Freund's incomplete adjuvant-induced arthritis at 0.3 mg/kg, po bid administered for 7 days at 12 hrs interval starting from day 10 to day 16 post-immunization relative to control; assay type: functional; settings: 168 h, time 7 day
Summary of the method: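 CIA Lewis rats dosed orally twice daily for 7 days at 0.3, 1 or 3 mg/kg; blood/plasma drug levels taken on day 7, 12 h after final dose, and related to PI3Kδ inhibition at trough.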

Sequence of PI3-kinase p110-alpha/p85-alpha (P27986 whole entry): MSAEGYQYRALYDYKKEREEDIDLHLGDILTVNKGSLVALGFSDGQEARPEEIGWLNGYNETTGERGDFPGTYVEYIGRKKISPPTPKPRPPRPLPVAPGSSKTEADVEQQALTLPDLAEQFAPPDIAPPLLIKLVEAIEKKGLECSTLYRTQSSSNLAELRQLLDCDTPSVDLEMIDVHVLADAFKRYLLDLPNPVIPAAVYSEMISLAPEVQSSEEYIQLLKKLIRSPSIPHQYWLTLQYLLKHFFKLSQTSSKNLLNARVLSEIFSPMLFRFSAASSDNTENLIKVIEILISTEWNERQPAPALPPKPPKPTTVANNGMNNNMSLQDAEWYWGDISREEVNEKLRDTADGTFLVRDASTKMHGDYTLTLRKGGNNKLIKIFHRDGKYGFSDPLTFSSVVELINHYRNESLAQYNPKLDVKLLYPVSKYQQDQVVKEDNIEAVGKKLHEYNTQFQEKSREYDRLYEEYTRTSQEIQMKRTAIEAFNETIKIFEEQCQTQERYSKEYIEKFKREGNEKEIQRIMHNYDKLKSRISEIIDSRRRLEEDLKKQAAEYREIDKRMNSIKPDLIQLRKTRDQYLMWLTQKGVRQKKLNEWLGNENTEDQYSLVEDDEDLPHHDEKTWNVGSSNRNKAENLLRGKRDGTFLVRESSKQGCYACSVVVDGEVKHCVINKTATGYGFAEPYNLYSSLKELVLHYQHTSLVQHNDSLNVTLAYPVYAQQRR
Sequence of PI3-kinase p110-alpha/p85-alpha (P42336 whole entry): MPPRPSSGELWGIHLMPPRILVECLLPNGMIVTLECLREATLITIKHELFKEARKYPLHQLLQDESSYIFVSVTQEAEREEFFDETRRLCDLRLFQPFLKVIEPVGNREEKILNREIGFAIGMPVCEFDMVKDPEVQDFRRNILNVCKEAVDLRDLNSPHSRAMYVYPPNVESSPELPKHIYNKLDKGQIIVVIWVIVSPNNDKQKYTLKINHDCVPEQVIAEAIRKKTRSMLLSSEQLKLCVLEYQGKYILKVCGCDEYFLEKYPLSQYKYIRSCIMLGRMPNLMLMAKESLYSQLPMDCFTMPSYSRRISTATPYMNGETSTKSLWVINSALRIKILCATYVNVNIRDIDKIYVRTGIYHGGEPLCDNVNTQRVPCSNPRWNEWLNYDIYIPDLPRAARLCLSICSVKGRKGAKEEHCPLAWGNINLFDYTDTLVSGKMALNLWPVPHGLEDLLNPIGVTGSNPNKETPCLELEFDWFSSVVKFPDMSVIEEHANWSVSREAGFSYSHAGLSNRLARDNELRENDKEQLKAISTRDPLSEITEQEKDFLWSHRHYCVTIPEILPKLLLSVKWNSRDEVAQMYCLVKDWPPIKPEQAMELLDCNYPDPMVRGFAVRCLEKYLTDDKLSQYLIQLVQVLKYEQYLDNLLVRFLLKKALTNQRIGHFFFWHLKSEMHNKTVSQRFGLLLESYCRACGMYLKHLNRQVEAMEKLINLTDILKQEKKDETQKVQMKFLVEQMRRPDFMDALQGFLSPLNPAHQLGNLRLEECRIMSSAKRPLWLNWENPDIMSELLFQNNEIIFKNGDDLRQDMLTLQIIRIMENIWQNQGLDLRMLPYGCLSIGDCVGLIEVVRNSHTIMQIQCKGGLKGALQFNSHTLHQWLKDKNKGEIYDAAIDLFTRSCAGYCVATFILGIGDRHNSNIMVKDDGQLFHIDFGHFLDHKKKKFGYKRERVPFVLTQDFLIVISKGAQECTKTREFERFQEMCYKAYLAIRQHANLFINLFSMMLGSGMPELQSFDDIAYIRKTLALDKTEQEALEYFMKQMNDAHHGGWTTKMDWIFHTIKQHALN

## N#Cc1c(N)nc(N)nc1N[C@H](c1nc2c(F)ccc(Cl)c2c(=O)n1-c1cccnc1)C1CC1 [GS-9901]
[1]
  IC50: 0.75 µM
[2]
  clearance: 9 mL/min/kg
[3]
  Vd: 0.83 L/kg
[4]
  Vd: 1.03 L/kg
[5]
  half-life at 100 ug/ml: 20 h
[6]
  Time: 3.1 h
[7]
  EC50: 0.042 µM
[8]
  EC50: 0.404 µM
[9]
  EC50: 0.0013 µM
[10]
  bioavailability: 57%
[11]
  clearance: 9 mL/min/kg
[12]
  MRT: 3.05 h
Rattus norvegicus
  Activity: 48%
[13]
  inhibition in vivo at 0.3 mg/kg: 60%
